In ChEMBL document CHEMBL4138168, “Design and synthesis of novel thiobarbituric acid derivatives targeting both wild-type and BRAF-mutated melanoma cells” (Eur J Med Chem, 2018):

What was measured:
Assay type in all cases: functional, cell-based
[1] = tested on: CHL-1; assay: Antiproliferative activity against human CHL-1 cells harboring wild type BRAF after 72 hrs by MTT assay; settings: CHL-1, 72 h
Procedure, shortened: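 Cells (CHL-1) cultured in DMEM with 10% FBS at 37 °C and treated with compound for 72 h. Viability measured by MTT uptake: 3 h with MTT, DMSO solubilisation, absorbance at 570 nm with 630 nm background subtraction. IC50 taken as the mean of triplicates from at least two independent experiments.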

[2] = tested on: UACC-903; assay: Cytotoxicity against human UACC-903 cells assessed as cell viability at 25 uM after 48 hrs by MTT assay relative to control; settings: UACC-903, 48 h
Procedure, shortened: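 MCF10A normal breast epithelial cells were kept in MEGM mammary epithelial medium; the cancer lines were in DMEM with 10% FBS, 37 °C. OD at 570 nm with 630 nm background, expressed relative to control.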

[3] = tested on: PANC-1; assay: Antiproliferative activity against human PANC1 cells after 48 hrs by MTT assay; settings: PANC-1, 48 h
Procedure, shortened: (§1)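 3,000 cells per well, grown at 37 °C (DMEM with 10% FBS and penicillin/streptomycin; HCT116 in McCoy's 5A). Cells exposed in triplicate to 0.5–25 μM compound for 48 h. MTT (5 mg/mL PBS stock) added for 3 h, formazan dissolved in DMSO, OD read at 570 nm minus 630 nm background. IC50 from non-linear regression of two independent experiments.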

[4] = tested on: MDA-MB-231; assay: Antiproliferative activity against ER/PR/HER2 deficient human MDA-MB-231 cells after 48 hrs by MTT assay; settings: MDA-MB-231, 48 h; procedure, shortened: as §1
[5] = tested on: MCF7; assay: Antiproliferative activity against human MCF7 cells expressing ER/PR/HER2 after 48 hrs by MTT assay; settings: MCF7, 48 h; procedure, shortened: as §1
[6] = tested on: HCT-116; assay: Antiproliferative activity against human HCT116 cells after 48 hrs by MTT assay; settings: HCT-116, 48 h; procedure, shortened: as §1

SMILES	IC50 [1] [µM]	IC50 [2] [µM]	IC50 [3] [µM]	IC50 [4] [µM]	IC50 [5] [µM]	IC50 [6] [µM]
C=CCN1C(=O)/C(=C\C=C\c2cccs2)C(=O)NC1=S	7.5	6.7	–	–	–	–
O=C1NC(=[Se])NC(=O)C1=C/C=C/c1cccs1	6.3	7.8	–	–	–	–
C=CCN1C(=O)C(=C/C=C/c2ccccc2)C(=O)N(CC=C)C1=S	8.1	18.1	–	–	–	–
CCN1C(=O)/C(=C\C=C\c2cccs2)C(=O)NC1=S	–	4.6	20.5	8.5	24	8.3
O=C1NC(=S)NC(=O)C1=C/C=C/C=C/c1ccccc1	–	6.5	–	–	–	–
O=C1NC(=S)NC(=O)C1=C/C=C/c1ccco1	8.5	8	24.4	16.5	27.9	20.1
O=C1NC(=[Se])NC(=O)C1=C/C=C/c1ccco1	9.7	2.3	–	–	–	–
O=C1NC(=[Se])NC(=O)C1=C/C=C/c1ccccc1	9.4	13.6	–	–	–	–
C=CCN1C(=O)C(=C/C=C/c2ccco2)C(=O)N(CC=C)C1=S	8	17.6	–	–	–	–
CCN1C(=O)C(=C/C=C/c2ccco2)C(=O)N(CC)C1=S	8.6	18.8	–	–	–	–
C=CCN1C(=O)/C(=C\C=C\c2cccs2)C(=O)N(CC)C1=S	–	6.1	–	–	–	–
CCN1C(=O)/C(=C/C=C/c2cccc3ccccc23)C(=O)NC1=S	–	23.4	–	–	–	–
O=C1NC(=S)NC(=O)C1=C/C=C/c1cccnc1	–	18.4	–	–	–	–
CCN1C(=O)\C(=C/C=C/C=C/c2ccco2)C(=O)NC1=S	–	7.6	–	–	–	–
O=C1NC(=S)NC(=O)C1=C/C=C/c1ccccc1	10.6	9.1	–	–	–	–
CCN1C(=O)/C(=C\C=C\c2ccccc2)C(=O)NC1=S	6.2	8	–	–	–	–
O=C1NC(=S)NC(=O)C1=C/C=C/c1cccc2ccccc12	–	4.2	7.9	4.5	–	3.6
CCN1C(=O)C(=C/C=C/c2ccccc2)C(=O)N(CC)C1=S	8.8	15.2	–	–	–	–
CN1C(=O)/C(=C\C=C\c2cccs2)C(=O)NC1=S	4.7	5.5	21	8.6	23.5	18.2
CCN1C(=O)/C(=C\C=C\c2ccco2)C(=O)NC1=S	13.9	16.2	–	–	–	–
C=CCN1C(=O)/C(=C\C=C\c2ccco2)C(=O)N(CC)C1=S	18.9	14.5	–	–	–	–
C=CCN1C(=O)/C(=C\C=C\c2ccccc2)C(=O)N(CC)C1=S	–	21	–	–	–	–
